Test results taken from ChEMBL document CHEMBL2169747, “Synthesis and biological properties of highly sequence-specific-alkylating N-methylpyrrole-N-methylimidazole polyamide conjugates” (J Med Chem, 2012).
Calls of active or inactive are those of the source. The calls are words filed in the database; no cut-off is given here.

Legend:
A549 [1] = experiment: Downregulation of Q8NCR4 gene expression in human A549 cells at 21 nM after 12 hrs by microarray analysis relative to control; assay type: functional
In short: (§1)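 A549 cells (RPMI-1640, 10% heat-inactivated FBS, penicillin/streptomycin, 37 °C, 5% CO2) seeded at 4 × 10^5 per 60 mm dish. Exposed 12 h to conjugate at 21, 26, 34 or 100 nM in medium with 0.1% DMSO, against 0.1% DMSO control. Whole-genome (~25 000 genes) expression profiled by microarray.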

A549 [2] = experiment: Downregulation of NP_115632.1 gene expression in human A549 cells at 21 nM after 12 hrs by microarray analysis relative to control; assay type: functional
In short: (§2)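 A549 cells, 4 × 10^5 per 60 mm dish, were exposed to conjugate for 12 h in medium with 0.1% DMSO; vehicle control was 0.1% DMSO. Whole human genome (~25 000 genes) expression was profiled by microarray and expression compared with the control.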

A549 [3] = experiment: Upregulation of BTNL3 gene expression in human A549 cells at 21 nM after 12 hrs by microarray analysis relative to control; assay type: functional
In short: (§3)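 4 ×10^5 A549 cells seeded per 60 mm dish and treated 12 h with conjugate (21, 26, 34 or 100 nM) in medium; control medium contained 0.1% DMSO, with conjugates added as 0.1% DMSO solutions. Whole human genome (~25 000 genes) expression profiled by microarray against the DMSO control. A549 culture: RPMI-1640 with 10% heat-inactivated FBS, penicillin/streptomycin, 37 °C, 5% CO2.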

A549 [4] = experiment: Upregulation of MDM2 gene expression in human A549 cells at 21 nM after 12 hrs by microarray analysis relative to control; assay type: functional; in short: as §3
A549 [5] = experiment: Downregulation of NP_060463.1 gene expression in human A549 cells at 21 nM after 12 hrs by microarray analysis relative to control; assay type: functional; in short: as §2
A549 [6] = experiment: Downregulation of Q8N570_HUMAN gene expression in human A549 cells at 21 nM after 12 hrs by microarray analysis relative to control; assay type: functional; in short: as §1
A549 [7] = experiment: Downregulation of NBEA gene expression in human A549 cells at 21 nM after 12 hrs by microarray analysis relative to control; assay type: functional; in short: as §2
A549 [8] = experiment: Downregulation of RS29_HUMAN gene expression in human A549 cells at 21 nM after 12 hrs by microarray analysis relative to control; assay type: functional; in short: as §1
PC-3 = experiment: Cytotoxicity against human PC3 cells assessed as cell growth inhibition after 48 hrs by microplate reader analysis; assay type: functional, cell-based; conditions: PC-3, 48 h
In short: (§4)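 Medium was RPMI-1640 for EBC-1, A549 and DU145, and DMEM for PC-3, SK-N-SH and K562. Both media had 10% heat-inactivated FBS plus penicillin/streptomycin; cells were kept at 37 °C, 5% CO2. Cells were seeded at 5000/well and given compound from DMSO stock (final 0.1% DMSO) for 48 h. Viability was read by WST-8 colorimetry, absorbance at 450 and 600 nm, and IC50 determined.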

K562 = experiment: Cytotoxicity against human K562 cells assessed as cell growth inhibition after 48 hrs by microplate reader analysis; assay type: functional, cell-based; conditions: K562, 48 h; in short: as §4
A549 [9] = experiment: Downregulation of HECW2 gene expression in human A549 cells at 21 nM after 12 hrs by microarray analysis relative to control; assay type: functional; in short: as §2
A549 [10] = experiment: Downregulation of PTPRK gene expression in human A549 cells at 21 nM after 12 hrs by microarray analysis relative to control; assay type: functional; in short: as §1
A549 [11] = experiment: Downregulation of Q5VY43 gene expression in human A549 cells at 21 nM after 12 hrs by microarray analysis relative to control; assay type: functional; in short: as §1
A549 [12] = experiment: Cytotoxicity against human A549 cells assessed as cell growth inhibition after 48 hrs by microplate reader analysis; assay type: functional, cell-based; conditions: A549, 48 h; in short: as §4
A549 [13] = experiment: Downregulation of FMN2 gene expression in human A549 cells at 21 nM after 12 hrs by microarray analysis relative to control; assay type: functional; in short: as §2
A549 [14] = experiment: Downregulation of MBD3L1 gene expression in human A549 cells at 21 nM after 12 hrs by microarray analysis relative to control; assay type: functional; in short: as §2
A549 [15] = experiment: Downregulation of FHIT gene expression in human A549 cells at 21 nM after 12 hrs by microarray analysis relative to control; assay type: functional; in short: as §2
A549 [16] = experiment: Upregulation of BTG2 gene expression in human A549 cells at 21 nM after 12 hrs by microarray analysis relative to control; assay type: functional; in short: as §3
A549 [17] = experiment: Upregulation of FDXR gene expression in human A549 cells at 21 nM after 12 hrs by microarray analysis relative to control; assay type: functional; in short: as §3
Nucleic Acid = experiment: Induction of calf thymus DNA cleavage at 10 to 25 nM after 12 h by PAGE analysis; assay type: nucleic-acid assay; conditions: in the assay text read “208-bp PCR fragment DNA” for “calf thymus DNA”
In short: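 5′-Texas Red-labeled 208 bp PCR fragments alkylated in 5.0 mM sodium phosphate (pH 7.0) with 10% DMF, room temperature, 12 h. Quenched with calf thymus DNA and heated 95 °C for 5 min under neutral conditions. Recovered DNA in formamide loading dye, heated 95 °C 20 min, then run on 6% denaturing polyacrylamide gel with 6.0 M urea at 1.5 kV, 40 °C.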

A549 [18] = experiment: Downregulation of SUPT3H gene expression in human A549 cells at 21 nM after 12 hrs by microarray analysis relative to control; assay type: functional; in short: as §1
A549 [19] = experiment: Upregulation of CDKN1A gene expression in human A549 cells at 21 nM after 12 hrs by microarray analysis relative to control; assay type: functional; in short: as §3
A549 [20] = experiment: Downregulation of ACTG gene expression in human A549 cells at 21 nM after 12 hrs by microarray analysis relative to control; assay type: functional; in short: as §2
A549 [21] = experiment: Downregulation of SLC4A4 gene expression in human A549 cells at 21 nM after 12 hrs by microarray analysis relative to control; assay type: functional; in short: as §1
A549 [22] = experiment: Upregulation of HCK gene expression in human A549 cells at 21 nM after 12 hrs by microarray analysis relative to control; assay type: functional; in short: as §3
[23] = Cytotoxicity against human EBC1 cells assessed as cell growth inhibition after 48 hrs by microplate reader analysis; assay type: functional, cell-based; conditions: EBC-1, 48 h; in short: as §4
A549 [24] = experiment: Upregulation of BBC3 gene expression in human A549 cells at 21 nM after 12 hrs by microarray analysis relative to control; assay type: functional; in short: as §1
SK-N-SH = experiment: Cytotoxicity against human SK-N-SH cells assessed as cell growth inhibition after 48 hrs by microplate reader analysis; assay type: functional, cell-based; in short: as §4
A549 [25] = experiment: Downregulation of SMYD3 gene expression in human A549 cells at 21 nM after 12 hrs by microarray analysis relative to control; assay type: functional; in short: as §1
A549 [26] = experiment: Upregulation of CST8 gene expression in human A549 cells at 21 nM after 12 hrs by microarray analysis relative to control; assay type: functional; in short: as §3
A549 [27] = experiment: Downregulation of RABGAP1L gene expression in human A549 cells at 21 nM after 12 hrs by microarray analysis relative to control; assay type: functional; in short: as §1
A549 [28] = experiment: Downregulation of CPNE4 gene expression in human A549 cells at 21 nM after 12 hrs by microarray analysis relative to control; assay type: functional; in short: as §2
A549 [29] = experiment: Downregulation of GABRA3 gene expression in human A549 cells at 21 nM after 12 hrs by microarray analysis relative to control; assay type: functional; in short: as §2
DU-145 = experiment: Cytotoxicity against human DU145 cells assessed as cell growth inhibition after 48 hrs by microplate reader analysis; assay type: functional, cell-based; conditions: DU-145, 48 h; in short: as §4
A549 [30] = experiment: Downregulation of SLC25A21 gene expression in human A549 cells at 21 nM after 12 hrs by microarray analysis relative to control; assay type: functional; in short: as §1
A549 [31] = experiment: Upregulation of HES2 gene expression in human A549 cells at 21 nM after 12 hrs by microarray analysis relative to control; assay type: functional; in short: as §3
A549 [32] = experiment: Upregulation of Q6NTF7 gene expression in human A549 cells at 21 nM after 12 hrs by microarray analysis relative to control; assay type: functional; in short: as §3

- Activity (Nucleic Acid): Active
SMILES: CC(=O)Nc1cc(C(=O)Nc2cn(C)c(C(=O)NCCC(=O)Nc3cn(C)c(C(=O)Nc4cc(C(=O)NCCCC(=O)Nc5cc(C(=O)Nc6cc(C(=O)Nc7cc(C(=O)Nc8ccc9[nH]c(C(=O)N%10CC(CCl)c%11c%10cc(O)c%10ccccc%11%10)cc9c8)n(C)c7)n(C)c6)n(C)c5)n(C)c4)n3)n2)n(C)c1 (racemic)
- fold change (FC) (A549 [1]): 0.348
- fold change (FC) (A549 [2]): 0.154
- fold change (FC) (A549 [3]): 2
- fold change (FC) (A549 [4]): 5.4
- fold change (FC) (A549 [5]): 0.303
- fold change (FC) (A549 [6]): 0.228
- fold change (FC) (A549 [7]): 0.274
- fold change (FC) (A549 [8]): 0.234
- IC50 (PC-3): 0.00603 µM
- IC50 (K562): 0.00776 µM
- fold change (FC) (A549 [9]): 0.346
- fold change (FC) (A549 [10]): 0.334
- fold change (FC) (A549 [11]): 0.354
- IC50 (A549 [12]): 0.0214 µM
- fold change (FC) (A549 [13]): 0.344
- fold change (FC) (A549 [14]): 0.294
- fold change (FC) (A549 [15]): 0.253
- fold change (FC) (A549 [16]): 6.7
- fold change (FC) (A549 [17]): 2
- fold change (FC) (A549 [18]): 0.268
- fold change (FC) (A549 [19]): 5.2
- fold change (FC) (A549 [20]): 0.345
- fold change (FC) (A549 [21]): 0.278
- fold change (FC) (A549 [22]): 4.3
- IC50 [23]: 0.0339 µM
- fold change (FC) (A549 [24]): 5.7
- IC50 (SK-N-SH): 0.0151 µM
- fold change (FC) (A549 [25]): 0.345
- fold change (FC) (A549 [26]): 5.3
- fold change (FC) (A549 [27]): 0.132
- fold change (FC) (A549 [28]): 0.314
- fold change (FC) (A549 [29]): 0.343
- IC50 (DU-145): 0.00331 µM
- fold change (FC) (A549 [30]): 0.354
- fold change (FC) (A549 [31]): 10.6
- fold change (FC) (A549 [32]): 7
